We go through 1 compound from article PMC8978309 (Materials Advances, 2022).

A short description of data set [1]: Hydroxyapatite. Type of data set: binding. Conditions: PBS pH 7.40, 37 °C. The method in brief: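 20 mg synthetic hydroxyapatite incubated with 3 mL test compound in PBS (0.5 mg mL−1) at 37 °C for 0–11 d. Controls were compound alone and HA alone in PBS. Supernatant collected daily and centrifuged (1500 rpm, 8 min). Bound fraction derived from the fall in supernatant absorbance at 208 nm. Experimental groups done in duplicate.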

A short description of data set [2]: Dissolution profile in PBS. Type of data set: physicochemical. Conditions: PBS pH 7.40, 37 °C. The method in brief:
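Powdered test compound dissolved in 100 mL PBS (pH 7.40) at 37 °C with constant stirring at 150 rpm for 48 h. Release followed by UV absorbance at 208 nm (scan 400–200 nm) against a reagent blank.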

Data set [3] can be described thus: Dissolution profile in FaSSGF. It counts as physicochemical. The conditions noted are these: FaSSGF pH 1.60, 37 °C. In outline: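 Test compound stirred in 100 mL fasted-state simulated gastric fluid (HCl/NaCl, pH 1.60) at 37 °C and 150 rpm for 36 h. Dissolved drug quantified directly by UV absorbance at 208 nm (400–200 nm scan) against a reagent blank.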
Data set [4] in a line: AlamarBlue cytotoxicity assay, MDA-MB-231. It counts as cell-based, human. Conditions: human, MDA-MB-231 cells. In outline: (§1)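 MDA-MB-231 cells grown in DMEM with 1% Pen-Strep and 10% FBS at 37 °C, 5% CO2. Seeded at 2.5 × 10^5 cell per mL, then preincubated 24 h. […] Read-out: 10% AlamarBlue in PBS, 4 h, fluorescence ex 560/em 590 nm, normalised to medium control (100%). IC50 by nonlinear regression; triplicates, mean, SD, %CV.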
(In general: Resazurin is reduced to fluorescent resorufin, in cell work by metabolically active cells.)

Data set [5] has as its system human breast cancer MDA-MB-231 cell line. As to the kind of experiment: AlamarBlue cytotoxicity assay, MDA-MB-231. Type of data set: cell-based. The conditions noted are these: for IC50: Homo sapiens; for relative cell live (%RCL): MDA-MB-231, 15 μM. The method in brief:
as §1

Data set [6] relates to normal osteoblast-like hFOB 1.19 cell line. The data set is described as follows: AlamarBlue cytotoxicity assay, hFOB 1.19. Type of data set: cell-based, human. The conditions noted are these: for IC50: Homo sapiens. The method in brief: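 hFOB 1.19 osteoblast-like cells grown in 1:1 DMEM:F-12 with 0.3 mg mL−1 G418 and 10% FBS at 34 °C, 5% CO2. Seeded at 2.5 × 10^5 cell per mL, then preincubated 24 h at 34 °C. Exposed 24, 48 or 72 h to two-fold dilutions (0–200 μM), or to 1.9–15 μM. Read-out: 10% AlamarBlue, 4 h, fluorescence 560/590 nm, relative to medium control. IC50 by nonlinear regression; triplicates.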

The conditions of data set [7]: cited from earlier work.

In the case of `O=P(O)(O)C(O)(Cn1ccnc1)P(=O)(O)O` [ZOLE, zoledronate], in data set [1], the “time to reach maximum binding to HA” value came to 8 days. Also, the “maximum binding to HA” value in data set [1] (0–11 d) was found to be 82%. The “binding to HA” value in data set [1] (in 1 d) was 15%. In addition, the figures for the “time to reach maximum dissolution / equilibrium solubility” value in data set [2] and in data set [3] were 30 min and 3 h, respectively. In addition, in data set [2] (150 rpm), the “dissolution (ZOLE content released, maximum reached)” value was found to be 100%. Moreover, in data set [4], the viability – broadly, a per cent measure of how many cells are alive, often set against a control – at 1.9 µM was roughly 100%. For the same compound, the IC50 (in general, the point on the concentration scale where inhibition reaches its midpoint) was greater than 200 µM in data set [5] (MDA-MB-231, 24 h); greater than 200 µM in data set [5] (MDA-MB-231, 48 h); 35 ± 4 µM in data set [5] (MDA-MB-231, 72 h); greater than 200 µM in data set [6] (24 h); 86 ± 3 µM in data set [6] (48 h); 49 ± 4 µM in data set [6] (72 h). In addition, the “%RCL” value in data set [5] (MDA-MB-231, 3.8 μM, time not stated (Fig. 9b)) was roughly 100%. Moreover, the entries for the “relative cell live (%RCL)” value in data set [5] (48 h) and in data set [5] (72 h) were 80 ± 2% and 58 ± 2%, respectively. Further, the “cell death (cell viability result in words)” value in data set [6] (hFOB 1.19, 3.8–15 μM, after 24, 48, and 72 h) is “no significant cell death”. For the same compound, the bioavailability (usually the share of a dose that reaches the circulation, judged against a reference dose that is usually intravenous) in data set [7] was less than 1%. For the same compound, the maximum plasma concentration in data set [7] was 1 µM.
